Reference: ChEMBL document CHEMBL1221207, “Expanding the promiscuity of a natural-product glycosyltransferase by directed evolution” (Nat Chem Biol, 2007)
Changes are numbered by the printed parent chain.

Experiments:
[1] = molecular target: T1, Oleandomycin glycosyltransferase (Streptomyces antibioticus) (UniProt Q53685); test: Activity of Streptomyces antibioticus wild-type OleD assessed as conversion rate of compound to produce glucoside 3 using NDP sugar UDP-glucose after 3 hrs by HPLC
T1 sequence (whole entry): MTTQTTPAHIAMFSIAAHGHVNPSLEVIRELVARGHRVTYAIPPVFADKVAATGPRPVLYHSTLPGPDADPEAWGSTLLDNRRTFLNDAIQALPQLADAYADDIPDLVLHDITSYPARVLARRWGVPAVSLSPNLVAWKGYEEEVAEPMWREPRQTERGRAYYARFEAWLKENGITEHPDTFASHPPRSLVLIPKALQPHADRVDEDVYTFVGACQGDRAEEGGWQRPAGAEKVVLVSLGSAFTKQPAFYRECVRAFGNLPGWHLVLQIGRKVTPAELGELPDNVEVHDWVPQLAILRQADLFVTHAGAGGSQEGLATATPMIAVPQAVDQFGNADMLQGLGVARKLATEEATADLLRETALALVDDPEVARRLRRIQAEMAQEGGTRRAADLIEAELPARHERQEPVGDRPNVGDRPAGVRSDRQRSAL
Outline: (§1)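 End-point donor-specificity assay with purified OleD enzyme. Percentage conversion was read after 3 h. Quenched reactions were run by reverse-phase C18 HPLC with a 10–90% CH3CN gradient in 0.1% formic acid/H2O over 20 min at 1 ml min–1, with detection at 254 nm. Products were identified by LC-MS, by comparison to standards where available, and by fluorescence.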

[2] = molecular target: T1, Oleandomycin glycosyltransferase (Streptomyces antibioticus); test: Activity of Streptomyces antibioticus wild-type OleD assessed as conversion rate of compound to produce glucoside 3 using NDP sugar donor UDP-6-thio-glucose after 3 hrs by HPLC; outline: as §1
[3] = test system: T2, Oleandomycin glycosyltransferase (Streptomyces antibioticus), Q53685 [P67T,S132F,A242V]; test: Activity of Streptomyces antibioticus OleD P67T/S132F/A242V mutant assessed as conversion rate of compound to produce glucoside 3 using NDP sugar UDP-xylose after 3 hrs by HPLC; outline: as §1
T2 sequence (whole entry): T1 sequence (whole entry) with P67T, S132F, A242V

[4] = test system: T3, Oleandomycin glycosyltransferase (Streptomyces antibioticus), Q53685 [S132F]; test: Activity of Streptomyces antibioticus OleD S132F mutant assessed as conversion rate of compound to produce glucoside 3 using NDP sugar donor UDP-6-deoxy-glucose after 3 hrs by HPLC; outline: as §1
T3 sequence (whole entry): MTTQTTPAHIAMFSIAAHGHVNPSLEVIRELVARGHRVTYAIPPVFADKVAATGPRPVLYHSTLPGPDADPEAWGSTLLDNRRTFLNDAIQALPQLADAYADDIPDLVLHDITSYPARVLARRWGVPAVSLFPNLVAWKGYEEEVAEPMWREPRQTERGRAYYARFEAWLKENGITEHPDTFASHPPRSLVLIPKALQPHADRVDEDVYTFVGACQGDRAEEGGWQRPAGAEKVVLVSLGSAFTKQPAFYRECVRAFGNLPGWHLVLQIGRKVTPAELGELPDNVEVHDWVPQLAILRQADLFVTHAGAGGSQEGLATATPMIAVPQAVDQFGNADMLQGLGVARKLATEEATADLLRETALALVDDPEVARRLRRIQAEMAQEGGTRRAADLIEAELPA

**Q.** Which results are given for Cc1cc(=O)oc2cc(O)ccc12?
**A.** Activity [1]: 13.9%; Activity [2]: 1%; Activity [3]: 31%; Activity [4]: 10%
